Reference: ChEMBL document CHEMBL4665651, “Design, synthesis, and biological evaluation of some novel 4-aminoquinazolines as Pan-PI3K inhibitors” (Bioorg Med Chem, 2019)
pIC50: −log10 of the molar value.

What was measured:
HCT-116 = test: Antiproliferative activity against human HCT-116 cells assessed as reduction in cell viability incubated for 72 hrs by SRB assay; format: functional, cell-based; settings: HCT-116, 72 h
MCF7 = test: Antiproliferative activity against human MCF7 cells assessed as reduction in cell viability incubated for 72 hrs by SRB assay; format: functional, cell-based; settings: MCF7, 72 h
Method in brief: (§1)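 Cell lines grown at 37 °C in 5% CO₂: A549 in RPMI1640, MCF-7 in DMEM, each with 10% FBS plus penicillin/streptomycin/amphotericin B. Cells exposed to a range of compound concentrations for 72 h, then TCA-fixed and SRB-stained. Growth inhibition = 100 − 100×(OD sample − OD day 0)/(OD negative control − OD day 0). IC50 from non-linear regression of percent growth against concentration.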

A549 = test: Antiproliferative activity against human A549 cells assessed as reduction in cell viability incubated for 72 hrs by SRB assay; format: functional, cell-based; settings: A549, 72 h; method in brief: as §1
[1] = biological target: Epidermal growth factor receptor (Homo sapiens, UniProt P00533); test: Inhibition of EGFR (unknown origin) using FAM-labeled peptide as substrate incubated for 10 mins followed by substrate addition and measured after 1 hr by mobility shift assay
Method in brief: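 Mobility shift assay in 50 mM HEPES pH 7.5, 10 mM MgCl₂, 2 mM DTT, 0.0015% Brij35. Compound in 10-point DMSO dilution, run in duplicate. Enzyme preincubated with compound 10 min at room temperature. FAM-labeled peptide and ATP then added and reaction run at 28 °C for 1 h. Stopped with EDTA buffer; conversion turned into percent inhibition and fitted to a Hill equation for IC50.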

Epidermal growth factor receptor, sequence (P00533 whole entry): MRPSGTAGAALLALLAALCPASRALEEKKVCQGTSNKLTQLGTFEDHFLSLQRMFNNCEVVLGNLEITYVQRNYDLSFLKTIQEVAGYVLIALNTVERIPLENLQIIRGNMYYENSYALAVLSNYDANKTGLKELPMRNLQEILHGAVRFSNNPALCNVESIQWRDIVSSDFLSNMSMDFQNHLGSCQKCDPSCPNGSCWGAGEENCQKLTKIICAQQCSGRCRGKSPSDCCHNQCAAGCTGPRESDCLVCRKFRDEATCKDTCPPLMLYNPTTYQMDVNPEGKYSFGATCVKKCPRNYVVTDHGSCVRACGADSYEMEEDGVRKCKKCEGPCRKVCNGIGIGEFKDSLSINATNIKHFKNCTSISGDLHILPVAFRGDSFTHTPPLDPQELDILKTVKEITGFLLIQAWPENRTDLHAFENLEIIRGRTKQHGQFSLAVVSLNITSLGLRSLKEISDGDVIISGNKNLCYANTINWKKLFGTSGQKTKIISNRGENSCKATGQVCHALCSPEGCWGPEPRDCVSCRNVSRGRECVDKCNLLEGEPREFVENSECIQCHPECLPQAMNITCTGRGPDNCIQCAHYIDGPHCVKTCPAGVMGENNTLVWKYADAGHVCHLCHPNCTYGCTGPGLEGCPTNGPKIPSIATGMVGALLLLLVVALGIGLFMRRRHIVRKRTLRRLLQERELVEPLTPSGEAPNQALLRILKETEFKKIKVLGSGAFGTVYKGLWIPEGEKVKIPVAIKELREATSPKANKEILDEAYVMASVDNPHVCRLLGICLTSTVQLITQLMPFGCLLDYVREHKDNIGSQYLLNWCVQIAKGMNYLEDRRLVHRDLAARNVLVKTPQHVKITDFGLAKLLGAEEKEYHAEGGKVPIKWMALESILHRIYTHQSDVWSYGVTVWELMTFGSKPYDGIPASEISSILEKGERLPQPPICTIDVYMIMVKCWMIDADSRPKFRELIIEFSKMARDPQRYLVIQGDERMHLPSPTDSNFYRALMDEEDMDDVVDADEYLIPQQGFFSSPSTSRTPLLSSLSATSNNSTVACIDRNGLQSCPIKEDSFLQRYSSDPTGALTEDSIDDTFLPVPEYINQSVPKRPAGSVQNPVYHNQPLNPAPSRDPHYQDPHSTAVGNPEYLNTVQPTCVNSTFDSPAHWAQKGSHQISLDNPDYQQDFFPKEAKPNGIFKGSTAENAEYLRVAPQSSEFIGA

Structure (SMILES) | pIC50 (HCT-116) | pIC50 (MCF7) | pIC50 (A549) | pIC50 [1]
COC(=O)CCn1cc(Nc2ncnc3ccc(-c4cnc(OC)c(NS(=O)(=O)c5ccc(F)cc5F)c4)cc23)cn1 | 6.01 | 6.31 | 5.52 | –
COc1ncc(-c2ccc3ncnc(Nc4cnn(CCC(=O)O)c4)c3c2)cc1NS(=O)(=O)c1ccc(F)cc1F | 5.89 | 6.25 | 5.42 | –
COc1ncc(-c2ccc3ncnc(Nc4cnn(CC(=O)O)c4)c3c2)cc1NS(=O)(=O)c1ccc(F)cc1F | 5.81 | 6.15 | 5.28 | –
COc1ncc(-c2ccc3ncnc(Nc4ccc(OCCO)cc4)c3c2)cc1NS(C)(=O)=O | 5.31 | 5.49 | 5.28 | –
COc1ncc(-c2ccc3ncnc(Nc4ccc(OCCO)nc4)c3c2)cc1NS(C)(=O)=O | 5.27 | 5.51 | 5.29 | –
COc1ncc(-c2ccc3nccc(-c4ccnnc4)c3c2)cc1NS(=O)(=O)c1ccc(F)cc1F [OMIPALISIB] | 6.85 | 7.52 | 6.07 | –
COc1ncc(-c2ccc3ncnc(Nc4cnn(CCCO)c4)c3c2)cc1NS(=O)(=O)c1ccc(F)cc1F | 6.32 | 5.88 | 5.32 | –
CCCCS(=O)(=O)Nc1cc(-c2ccc3ncnc(Nc4ccc(OCCO)nc4)c3c2)cnc1OC | < 4.70 | < 4.70 | 4.88 | –
COC(=O)Cn1cc(Nc2ncnc3ccc(-c4cnc(OC)c(NS(=O)(=O)c5ccc(F)cc5F)c4)cc23)cn1 | 5.90 | 6.17 | 5.37 | –
COc1ncc(-c2ccc3ncnc(Nc4ccc(OCCCO)nc4)c3c2)cc1NS(=O)(=O)c1ccc(F)cc1F | 5.43 | 5.21 | 5.03 | –
COc1cc(Nc2ncnc3ccc(-c4cnc(OC)c(NS(=O)(=O)c5ccc(F)cc5F)c4)cc23)ccc1OCCO | 5.24 | 5.65 | 5.42 | –
COc1ncc(-c2ccc3ncnc(Nc4cnn(CCO)c4)c3c2)cc1NS(C)(=O)=O | 5.83 | 6.11 | 5.09 | 5.60
COc1ncc(-c2ccc3ncnc(Nc4ccc(OCCO)cc4)c3c2)cc1NS(=O)(=O)c1ccc(F)cc1F | 5.97 | 5.78 | 5.57 | –
COc1ncc(-c2ccc3ncnc(Nc4ccc(OCCO)nc4)c3c2)cc1NS(=O)(=O)c1ccc(F)cc1F | 5.63 | 5.37 | 5.39 | –
COc1ncc(-c2ccc3ncnc(Nc4ccc(OCCO)c(Cl)c4)c3c2)cc1NS(=O)(=O)c1ccc(F)cc1F | 5.14 | 5.43 | 5.22 | –
COc1ncc(-c2ccc3ncnc(Nc4cnn(CCCO)c4)c3c2)cc1NS(C)(=O)=O | 5.85 | 6.14 | 5.44 | –
COc1ncc(-c2ccc3ncnc(Nc4ccc(OCCO)c(F)c4)c3c2)cc1NS(=O)(=O)c1ccc(F)cc1F | 5.04 | 5.32 | 5.18 | –
